From ChEMBL document CHEMBL3351371, “Design and synthesis of phenolic hydrazide hydrazones as potent poly(ADP-ribose) glycohydrolase (PARG) inhibitors” (Bioorg Med Chem Lett, 2014)
pIC50: −log10 of the molar value.

Target: Poly(ADP-ribose) glycohydrolase (Rattus norvegicus, UniProt Q9QYM2)
Experiment: Inhibition of rat testis GST-tagged PARG catalytic activity after 30 mins using [32P]poly(ADP-ribose) by radioassay
How it was run: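 Recombinant rat PARG (from testis cDNA) expressed in E. coli as GST fusion (GST-RPG, 136 kDa), 15 ng per reaction. Compound in DMSO added to 4 μM [32P]poly(ADP-ribose) in 20 mM potassium phosphate pH 7.5, 50 mM KCl, 10 mM 2-mercaptoethanol; 37 °C, 30 min; stopped with 1% SDS (final). PEI-cellulose TLC (0.1 M LiCl/3 M AcOH/3 M urea), imaging-plate radioactivity; activity from fraction of degradation products.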

Poly(ADP-ribose) glycohydrolase, sequence (Q9QYM2 whole entry): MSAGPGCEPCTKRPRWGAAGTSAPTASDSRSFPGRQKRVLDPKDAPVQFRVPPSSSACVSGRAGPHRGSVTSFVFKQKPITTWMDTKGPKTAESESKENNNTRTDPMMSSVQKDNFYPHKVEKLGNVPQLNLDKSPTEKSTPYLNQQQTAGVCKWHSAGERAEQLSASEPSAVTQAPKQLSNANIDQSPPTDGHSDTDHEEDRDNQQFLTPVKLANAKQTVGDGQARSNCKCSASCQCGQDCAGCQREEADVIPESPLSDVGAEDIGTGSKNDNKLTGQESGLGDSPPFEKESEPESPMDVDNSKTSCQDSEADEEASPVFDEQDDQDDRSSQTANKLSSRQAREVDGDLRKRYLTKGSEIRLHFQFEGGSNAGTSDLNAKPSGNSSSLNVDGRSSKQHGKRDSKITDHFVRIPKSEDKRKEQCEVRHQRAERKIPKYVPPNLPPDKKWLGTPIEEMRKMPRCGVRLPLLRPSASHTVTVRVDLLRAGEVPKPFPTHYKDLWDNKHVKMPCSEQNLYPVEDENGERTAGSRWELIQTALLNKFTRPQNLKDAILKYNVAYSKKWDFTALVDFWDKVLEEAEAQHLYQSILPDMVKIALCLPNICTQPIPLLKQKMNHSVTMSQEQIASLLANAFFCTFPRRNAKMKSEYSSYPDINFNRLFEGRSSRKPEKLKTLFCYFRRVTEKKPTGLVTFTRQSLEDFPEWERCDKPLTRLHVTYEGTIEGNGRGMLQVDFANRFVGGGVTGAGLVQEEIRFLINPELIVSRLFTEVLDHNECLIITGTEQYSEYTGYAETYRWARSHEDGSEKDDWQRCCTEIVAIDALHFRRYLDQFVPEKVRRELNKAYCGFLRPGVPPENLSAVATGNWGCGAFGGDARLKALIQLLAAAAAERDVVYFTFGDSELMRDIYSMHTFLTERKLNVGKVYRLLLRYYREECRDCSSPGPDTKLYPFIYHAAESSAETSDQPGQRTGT

## O=C(CCCC(=O)N/N=C/c1ccc(O)c(O)c1O)N/N=C/c1ccc(O)c(O)c1O
  pIC50: 4.86

## O=C(N/N=C/c1cccc(O)c1O)c1ccc(C(=O)N/N=C/c2cccc(O)c2O)cc1
  pIC50: < 4.12

## O=C(N/N=C/c1ccc(O)cc1O)c1ccc(C(=O)N/N=C/c2ccc(O)cc2O)cc1
  pIC50: < 4.12

## O=C(N/N=C/c1ccc(O)c(O)c1)c1ccc(C(=O)N/N=C/c2ccc(O)c(O)c2)cc1
  pIC50: < 4.12

## O=C(N/N=C/c1ccc(O)c(O)c1O)c1ccc(C(=O)N/N=C/c2ccc(O)c(O)c2O)cc1
  pIC50: 6.00

## O=C(N/N=C/c1cc(O)c(O)c(O)c1)c1ccc(C(=O)N/N=C/c2cc(O)c(O)c(O)c2)cc1
  pIC50: 5.68

## O=C(N/N=C/c1c(O)cc(O)cc1O)c1ccc(C(=O)N/N=C/c2c(O)cc(O)cc2O)cc1
  pIC50: 5.00

## O=C(N/N=C/c1cccc(O)c1O)c1cccc(C(=O)N/N=C/c2cccc(O)c2O)c1
  pIC50: 4.83

## O=C(N/N=C/c1ccc(O)cc1O)c1cccc(C(=O)N/N=C/c2ccc(O)cc2O)c1
  pIC50: 4.40

## O=C(N/N=C/c1ccc(O)c(O)c1)c1cccc(C(=O)N/N=C/c2ccc(O)c(O)c2)c1
  pIC50: 4.72

## O=C(N/N=C/c1ccc(O)c(O)c1O)c1cccc(C(=O)N/N=C/c2ccc(O)c(O)c2O)c1
  pIC50: 5.51

## O=C(N/N=C/c1cc(O)c(O)c(O)c1)c1cccc(C(=O)N/N=C/c2cc(O)c(O)c(O)c2)c1
  pIC50: 5.49

## O=C(N/N=C/c1c(O)cc(O)cc1O)c1cccc(C(=O)N/N=C/c2c(O)cc(O)cc2O)c1
  pIC50: 4.73

## O=C(N/N=C/c1ccc(O)c(O)c1O)C(=O)N/N=C/c1ccc(O)c(O)c1O
  pIC50: 5.51

## O=C(N/N=C/c1cc(O)c(O)c(O)c1)C(=O)N/N=C/c1cc(O)c(O)c(O)c1
  pIC50: 5.55

## O=C(CC(=O)N/N=C/c1ccc(O)c(O)c1O)N/N=C/c1ccc(O)c(O)c1O
  pIC50: 5.80

## O=C(CC(=O)N/N=C/c1cc(O)c(O)c(O)c1)N/N=C/c1cc(O)c(O)c(O)c1
  pIC50: 4.81

## O=C(CCC(=O)N/N=C/c1ccc(O)c(O)c1O)N/N=C/c1ccc(O)c(O)c1O
  pIC50: 5.01

## O=C(CCC(=O)N/N=C/c1cc(O)c(O)c(O)c1)N/N=C/c1cc(O)c(O)c(O)c1
  pIC50: 5.09

## O=C(CCCC(=O)N/N=C/c1cc(O)c(O)c(O)c1)N/N=C/c1cc(O)c(O)c(O)c1
  pIC50: 4.56

## O=C(O[C@H]1[C@H](O)[C@@H](CO)OC(O)[C@@H]1O)c1cc(O)c(O)c(O)c1 (stereo partly drawn)
  pIC50: 6.02

## O=C(O)CCN1C(=O)/C(=C2\C(=O)c3cc(Br)ccc3N2Cc2c(Cl)cccc2Cl)SC1=S
  pIC50: 5.54

## Nc1ncnc2c1ncn2[C@@H]1O[C@H](CO[P@](=O)(O)O[P@@](=O)(O)OC[C@H]2NC[C@H](O)[C@@H]2O)[C@@H](O)[C@H]1O [ADENOSINE DIPHOSPHATE (HYDROXYMETHYL)PYRROLIDINEDIOL]
  pIC50: 7.00
